Values after ≈ are worked out from the molar mass of the structure shown.
Columns and labels:
[1] = system: Encephalomyocarditis virus; experiment: Antiviral activity against Encephalomyocarditis virus EMC infected in human HeLa assessed as inhibition of virus-induced cytopathic effect after 2 days by MTT assay; format: functional, organism-based; conditions: Cardiovirus A, 48 h
In short: (§1)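 In HeLa cells, virus-induced CPE inhibition was run with infected or mock-infected wells, 30 min virus adsorption, and compound in DMEM/2% FBS in duplicate per concentration. After 2 days at 37 °C, MTT read-out gave EC50 from infected wells and CC50 from mock-infected wells.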

[2] = system: Human immunodeficiency virus 2; experiment: Antiviral activity against HIV2 ROD infected in human MT4 cells assessed as inhibition of virus-induced cytopathic effect after 5 days by MTT assay; format: functional, organism-based; conditions: Human immunodeficiency virus 2, ROD, MT4, 120 h
In short: (§2)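 MT-4 cells (RPMI 1640/10% FBS), HIV-infected or mock-infected, were plated with 2× concentrated test samples and kept 5 days at 37 °C. Cells were inspected microscopically, then MTT was added for 1 h, dissolved in acidified 2-propanol, and read at 540 nm (690 nm reference). EC50 (50% protection) came from infected wells and CC50 (50% viability loss) from mock-infected wells.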

Coxsackievirus B3 = experiment: Antiviral activity against Coxsackievirus B3 Nancy infected in human HeLa assessed as inhibition of virus-induced cytopathic effect after 2 days by MTT assay; format: functional, organism-based; conditions: Enterovirus B, 48 h; in short: as §1
[3] = system: Vesicular stomatitis Indiana virus; experiment: Antiviral activity against Vesicular stomatitis Indiana virus infected in human HeLa assessed as inhibition of virus-induced cytopathic effect after 2 days by MTT assay; format: functional, organism-based; conditions: 48 h
In short: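 CPE-inhibition assay with VSV strain Indiana (stock grown in HeLa cells) on confluent HeLa cells (DMEM/5% FBS, gentamycin) in 96-well plates. Infection at 100 CCID50 per well with 30 min adsorption at 37 °C, then the compound in DMEM/2% FBS, duplicate wells per concentration, 2 days at 37 °C. Viability read by MTT; EC50 is the concentration giving 50% protection. Mock-infected wells gave CC50.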

[4] = Cytotoxicity against human HeLa cells after 2 days by MTT assay; format: cell-based; in short: as §1
Human alphaherpesvirus 2 = experiment: Antiviral activity against HSV2 MS infected in african green monkey Vero cells assessed as inhibition of virus-induced cytopathic effect after 3 days by MTT assay; format: functional, organism-based; conditions: Human alphaherpesvirus 2, MS, 72 h
In short: (§3)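 Confluent Vero cells were infected at 100 CCID50 per well, or mock-infected, with 1 h adsorption at 37 °C. Compound in DMEM/2% FBS was added in duplicate per concentration, followed by 3 days at 37 °C. Viability was read by MTT, and EC50 for CPE inhibition and CC50 for cytocidal effect were calculated.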

[5] = Cytotoxicity against african green monkey Vero cells after 3 days by MTT assay; format: cell-based; conditions: chlorocebus sabaeus; in short: as §3
Human alphaherpesvirus 1 = experiment: Antiviral activity against HSV1 F infected in african green monkey Vero cells assessed as inhibition of virus-induced cytopathic effect after 3 days by MTT assay; format: functional, organism-based; conditions: Human alphaherpesvirus 1, F, 72 h; in short: as §3
[6] = system: Human immunodeficiency virus 1; experiment: Antiviral activity against HIV1 3B infected in human MT4 cells assessed as inhibition of virus-induced cytopathic effect after 5 days by MTT assay; format: functional, organism-based; conditions: Human immunodeficiency virus 1, 3B, MT4, 120 h; in short: as §2
[7] = Cytotoxicity against human MT4 cells after 5 days by MTT assay; format: cell-based; in short: as §2

Structure (SMILES)	EC50 [1]	EC50 [2]	EC50 (Coxsackievirus B3)	EC50 [3]	CC50 at 48 h [4]	EC50 (Human alphaherpesvirus 2)	CC50 at 72 h [5]	EC50 (Human alphaherpesvirus 1)	EC50 [6]	CC50 at 120 h [7]
C=C(CC[C@@H](C)[C@H]1C[C@@H](O)[C@@H]2[C@]1(C)CC[C@@H]1[C@@]3(C)CC[C@H](O)[C@H](O)[C@@H]3[C@@H](O)C[C@]12O)C(C)CO[C@@H]1OC[C@@H](O)[C@H](O)[C@H]1O[C@@H]1OC[C@@H](O)[C@H](O)[C@H]1OC (some centres undefined) [ACODONTASTEROSIDE G]	> 51.5 µg/mL	> 42.5 µg/mL	> 51.5 µg/mL	> 51.5 µg/mL	51.5 µg/mL (≈ 67.9 µM)	94.5 µg/mL (≈ 125 µM)	> 100 µg/mL	86.1 µg/mL (≈ 113 µM)	> 42.5 µg/mL	42.5 µg/mL (≈ 56 µM)
CO[C@H]1[C@H](O[C@H]2[C@H](O[C@@H](CC[C@@H](C)[C@H]3C[C@@H](O)[C@@H]4[C@]3(C)CC[C@@H]3[C@@]5(C)CC[C@H](O)[C@H](O)[C@@H]5[C@@H](OS(=O)(=O)[O-])C[C@]34O)C(C)C)O[C@H](CO)[C@@H]2O)OC[C@@H](OC)[C@@H]1O.[Na+] [CERTONARDOSIDE G]	> 100 µg/mL	> 100 µg/mL	> 100 µg/mL	> 100 µg/mL	> 100 µg/mL	> 100 µg/mL	> 100 µg/mL	> 100 µg/mL	> 100 µg/mL	> 100 µg/mL
CO[C@H]1[C@H](O[C@H]2[C@H](O[C@@H](CC[C@@H](C)[C@H]3C[C@@H](O)[C@@H]4[C@]3(C)CC[C@@H]3[C@@]5(C)CC[C@H](O)[C@H](O)[C@@H]5[C@@H](O)C[C@]34O)C(C)C)O[C@H](CO)[C@@H]2O)OC[C@@H](OC)[C@@H]1O [CERTONARDOSIDE F]	> 64.8 µg/mL	> 39.7 µg/mL	> 64.8 µg/mL	> 64.8 µg/mL	64.8 µg/mL (≈ 85.2 µM)	> 100 µg/mL	> 100 µg/mL	> 100 µg/mL	> 39.7 µg/mL	39.7 µg/mL (≈ 52.2 µM)
O=c1[nH]cnc2c1ncn2[C@H]1CC[C@@H](CO)O1 [DIDANOSINE]	–	11 µg/mL (≈ 46.6 µM)	–	–	–	–	–	–	2.1 µg/mL (≈ 8.89 µM)	> 100 µg/mL
Nc1ccn([C@@H]2O[C@H](CO)[C@@H](O)[C@@H]2O)c(=O)n1 [CYTARABINE]	–	–	–	–	–	3 µg/mL (≈ 12.3 µM)	4.8 µg/mL (≈ 19.7 µM)	1.6 µg/mL (≈ 6.58 µM)	–	–
CO[C@@H]1CO[C@@H](OCC[C@@H](CC[C@@H](C)[C@H]2[C@@H](O)[C@@H](O)[C@H]3[C@@H]4C[C@H](OS(=O)(=O)[O-])[C@H]5[C@@H](O)[C@@H](O)CC[C@]5(C)[C@H]4CC[C@]23C)C(C)C)[C@H](O)[C@H]1O.[Na+] [CERTONARDOSIDE K]	> 57.9 µg/mL	> 100 µg/mL	> 57.9 µg/mL	> 57.9 µg/mL	57.9 µg/mL	82.1 µg/mL	> 100 µg/mL	97.8 µg/mL	> 100 µg/mL	> 100 µg/mL
CO[C@@H]1CO[C@@H](OCC[C@@H](CC[C@@H](C)[C@H]2[C@@H](O)[C@@H](O)[C@@H]3[C@]2(C)CC[C@@H]2[C@@]4(C)CC[C@H](O)[C@H](O)[C@@H]4[C@@H](OS(=O)(=O)[O-])C[C@]23O)C(C)C)[C@H](O)[C@H]1O.[Na+] [CERTONARDOSIDE J]	> 58.8 µg/mL	> 67.4 µg/mL	> 58.8 µg/mL	> 58.8 µg/mL	58.8 µg/mL	82.3 µg/mL	> 100 µg/mL	81.1 µg/mL	> 67.4 µg/mL	67.4 µg/mL
C=C(CC[C@@H](C)[C@H]1C[C@@H](O)[C@@H]2[C@]1(C)CC[C@@H]1[C@@]3(C)CC[C@H](O)C[C@@H]3[C@@H](O)C[C@]12O)C(C)CO[C@@H]1OC[C@@H](O)[C@H](OS(=O)(=O)[O-])[C@H]1O[C@@H]1OC[C@@H](O)[C@H](O)[C@H]1OC.[Na+] (some centres undefined) [CERTONARDOSIDE C]	> 100 µg/mL	> 1.4 µg/mL	> 100 µg/mL	> 100 µg/mL	> 100 µg/mL	> 97.5 µg/mL	97.5 µg/mL	> 97.5 µg/mL	> 1.4 µg/mL	1.4 µg/mL
Cc1cn([C@H]2C[C@H](N=[N+]=[N-])[C@@H](CO)O2)c(=O)[nH]c1=O [ZIDOVUDINE]	–	0.007 µg/mL (≈ 0.0262 µM)	–	–	–	–	–	–	0.001 µg/mL (≈ 0.00374 µM)	1.9 µg/mL (≈ 7.11 µM)
C=C(CC[C@@H](C)[C@H]1C[C@@H](O)[C@@H]2[C@]1(C)CC[C@@H]1[C@@]3(C)CC[C@H](O)[C@H](O)[C@@H]3[C@@H](O)C[C@]12O)C(C)CO[C@@H]1OC[C@@H](O)[C@H](OS(=O)(=O)[O-])[C@H]1O[C@@H]1OC[C@@H](O)[C@H](O)[C@H]1OC.[Na+] (some centres undefined) [CERTONARDOSIDE A]	> 100 µg/mL	> 6.8 µg/mL	> 100 µg/mL	> 100 µg/mL	> 100 µg/mL	> 100 µg/mL	> 100 µg/mL	> 100 µg/mL	> 6.8 µg/mL	6.8 µg/mL
CO[C@H]1[C@H](O[C@H]2[C@H](O[C@@H](CC[C@@H](C)[C@H]3C[C@@H](O)[C@H]4[C@@H]5C[C@H](O)[C@H]6[C@@H](O)[C@@H](O)CC[C@]6(C)[C@H]5CC[C@@]43C)C(C)C)O[C@H](CO)[C@@H]2O)OC[C@@H](OC)[C@@H]1O [CERTONARDOSIDE I]	> 59.9 µg/mL	> 42.5 µg/mL	> 59.9 µg/mL	> 59.9 µg/mL	59.9 µg/mL (≈ 80.4 µM)	> 100 µg/mL	> 100 µg/mL	> 100 µg/mL	> 42.5 µg/mL	42.5 µg/mL (≈ 57.1 µM)
Nc1nc2c(ncn2COCCO)c(=O)[nH]1 [ACYCLOVIR]	–	–	–	–	–	2.4 µg/mL (≈ 10.7 µM)	> 10 µg/mL	0.8 µg/mL (≈ 3.55 µM)	–	–
CO[C@H]1[C@H](O[C@H]2[C@H](OC[C@@H](C)[C@H](C)/C=C/[C@@H](C)[C@H]3C[C@@H](O)[C@@H]4[C@]3(C)CC[C@@H]3[C@@]5(C)CC[C@H](O)[C@H](O)[C@@H]5[C@@H](O)C[C@]34O)OC[C@@H](O)[C@@H]2OS(=O)(=O)[O-])OC[C@@H](O)[C@@H]1O.[Na+] [CERTONARDOSIDE D]	> 100 µg/mL	> 100 µg/mL	> 100 µg/mL	> 100 µg/mL	> 100 µg/mL	> 79.9 µg/mL	79.9 µg/mL	> 79.9 µg/mL	> 100 µg/mL	> 100 µg/mL
NC(=O)c1ncn([C@@H]2O[C@H](CO)[C@@H](O)[C@H]2O)n1 [RIBAVIRIN]	27.2 µg/mL (≈ 111 µM)	–	236 µg/mL (≈ 968 µM)	13.7 µg/mL (≈ 56.1 µM)	300 µg/mL (≈ 1230 µM)	–	–	–	–	–
Nc1ccn([C@H]2CC[C@@H](CO)O2)c(=O)n1 [ZALCITABINE]	–	0.1 µg/mL (≈ 0.473 µM)	–	–	–	–	–	–	0.1 µg/mL (≈ 0.473 µM)	11 µg/mL (≈ 52.1 µM)

From ChEMBL document CHEMBL1150133, “New saponins from the starfish Certonardoa semiregularis” (J Nat Prod, 2002)
